Assay outcomes: PubChem BioAssay, several laboratories
WT yeast gro inh – growth inhibition of WT strain, primary screen, mitochondrial fusion inhibitor project, WT and mutant strains, chemical genetic; 2.1% of 190,000 active; mitochondrial fusion phenotypic screen; inhibition, % at 10 µM; AID 1362, 2008; in the data active means inhibition above about 58%; tested in S. cerevisiae
Cl transport mod – KCC2 cotransporter modulators, thallium flux, primary screen, cell-based, HEK293 KCC2, FluoZin-2 fluorescence, MLSMR; KCC2 cells, thallium flux FluoZin-2 fluorescence; B-score of Tl+ flux slope (higher = more flux/activation; lower = inhibition) at 10 µM; 2.2% of 190,000 active;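 active means thallium flux slope and its plate-corrected score both differing from the plate sample mean at a set confidence after two filtering rounds, in either direction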;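 further: slope of fluorescence scaled to starting intensity during 10 to 20 s after thallium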
ROMK mod – ROMK potassium channel modulators, primary screen, cell-based, thallium flux, MLSMR library; ATP-sensitive inward rectifier potassium channel 1 (Homo sapiens), P48048; 2% of 130,000 active; B-score at 10 µM; Tet-inducible ROMK, thallium flux fluorescence; actives lie on both sides;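 active means signal ratio slope over the read window, or its plate-corrected B-score, at least 3 SD from the plate mean, either direction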;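 further: B-score of the F/F0 ratio slope over 7 to 12 s after thallium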
Target sequence (P48048 whole entry, looked up): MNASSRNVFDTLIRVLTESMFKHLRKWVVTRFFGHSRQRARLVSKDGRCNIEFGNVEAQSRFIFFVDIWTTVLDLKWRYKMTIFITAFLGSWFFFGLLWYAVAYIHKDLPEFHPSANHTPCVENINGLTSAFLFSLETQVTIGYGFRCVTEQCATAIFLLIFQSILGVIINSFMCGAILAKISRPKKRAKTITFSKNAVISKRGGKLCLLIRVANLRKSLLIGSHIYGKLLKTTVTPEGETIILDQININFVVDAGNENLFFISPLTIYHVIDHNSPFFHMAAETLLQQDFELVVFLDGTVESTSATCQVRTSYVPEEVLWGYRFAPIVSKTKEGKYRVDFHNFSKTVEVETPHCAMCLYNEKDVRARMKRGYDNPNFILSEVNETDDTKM
Lmaj promast – Leishmania major promastigote growth inhibition, primary screen. inhibition, % at 10 µM. Leishmania major promastigotes, resazurin fluorescence viability. AID 1063, 2008. 9% of 200,000 active; in the data active means inhibition above about 50%;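 further: promastigotes grown with compound for 44 hours at 28 °C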
Diaphorase inh – diaphorase inhibitors and chemical oxidizers, primary screen, counter-screen for diaphorase-coupled primary assays, biochemical, uHTS, resorufin fluorescence; 0.69% of 190,000 active; inhibition, % at 20 µM; AID 1217, 2008; diaphorase resazurin-to-resorufin fluorescence, NADH, 16 min; bacterial (C. kluyveri) enzyme, not human;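 active means primary screen inhibition at 20 µM above a set limit, cut at about 50% in these data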
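controls = No-NADH positive control and DMSO neutral control | system = Clostridium kluyveri diaphorase enzyme | timing = reaction incubation of 16 min at room temperature | signal = resorufin fluorescence 544/590 nm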
Diaph act CS – compounds boosting diaphorase resazurin reduction – biochemical, uHTS, resorufin fluorescence, counter-screen for diaphorase-coupled primary assays, primary screen; Diaphorase/resazurin coupled assay, 16 min; stronger effect = higher value; 1 = vehicle wells, 0 = NADH-free wells; activation factor at 20 µM; 0.005% of 190,000 active;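 active means diaphorase activity raised at least twofold by the compound at 20 µM; inactive means activation factor below 2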
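Material: purified diaphorase enzyme from Clostridium kluyveri / Medium: HEPES pH 7.4 buffer with MgCl2 and Tween 20 / Schedule: enzyme reaction of 16 min at room temperature / Measured by: resorufin fluorescence, excitation 544 nm, emission 590 nm / Evaluation: rise in resorufin formation, marking diaphorase activation or chemical reduction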
Large screens that a line does not name were inactive. Rows were chosen to be rich in hits. Some 12% of all compounds tested hit in one or more screens of this group.

c1ccc(-c2nc(-c3cccnc3)n[nH]2)cc1	none (no result: ROMK mod)
O=C(Nc1ccccc1)NC1(C(=O)NCc2ccc3c(c2)OCO3)CCCCC1	Lmaj promast 58
O=C(c1ccc(F)cc1)N1CCN(c2ccc([N+](=O)[O-])c(N3CCCCC3)c2)CC1	none (no result: Cl transport mod, ROMK mod)
O=C(CSc1nnc(NC(=O)c2ccc(S(=O)(=O)N3CCOCC3)cc2)s1)Nc1ccccc1C(F)(F)F	Lmaj promast 92.3
O=C(CCc1nc(-c2ccccc2)c(-c2ccccc2)o1)OCc1ccc(Cl)cc1	none (no result: ROMK mod)
CCc1c(C(=O)NNC(=S)NCC(C)C)csc1C	none
CCC1CCCCN1Cc1cc(OC)c(O)c([N+](=O)[O-])c1 (configuration not stated)	none (no result: Cl transport mod)
Cc1cc(N2CCN(Cc3nc(-c4ccc(F)cc4)oc3C)CC2)cc(C)n1	Lmaj promast 93
NC(=O)c1c(NC(=O)CCCn2cnc([N+](=O)[O-])n2)sc2c1CCCC2	Lmaj promast 55
COC(=O)c1sccc1NC(=O)CN1CCN(c2ccc(F)cc2)CC1	none (no result: ROMK mod)
CCOC(=O)C(=Cc1ccc(-n2ccnc2)cc1)C(=O)OCC	Lmaj promast 79
O=S(=O)(c1ccc2nc(SCc3ccc(Cl)cc3)[nH]c2c1)N1CCOCC1	Lmaj promast 81
CCN(CC)c1ccc(S(=O)(=O)Nc2cc(Cl)ccc2Cl)cc1NC(=S)NC(=O)C1CCCC1	Lmaj promast 56
Cc1ccccc1NC(=S)N1CCN(Cc2ccc3c(c2)OCO3)CC1	none (no result: ROMK mod)
CC(C)C(NC(=O)c1ccc(Br)cc1)C(=O)NC1=NCCS1 (configuration not stated)	none
COc1ccc(C(=O)Nc2cccc(-c3nnc(-c4ccco4)o3)c2)cc1	none (no result: Cl transport mod)
O=C1CC(N(CCc2ccccc2)C(=S)Nc2ccccc2)C(=O)N1c1ccc(Br)cc1 (configuration not stated)	WT yeast gro inh 70 (no result: ROMK mod)
Cc1ccc(C)c(Cc2c(C)nc3c(C(=O)NCc4ccc5c(c4)OCO5)cnn3c2C)c1	none
O=C(N/N=C/c1cc2c3c(c1O)CCCN3CCC2)c1ccccc1O	Lmaj promast 100.0, Diaphorase inh 62.7 (no result: ROMK mod)
CN1CCN(CCOC2Cc3ccccc3Sc3ccc(Cl)cc32)CC1 (configuration not stated)	Lmaj promast 66
O=C1/C(=C/c2cccnc2)Oc2cc(OS(=O)(=O)c3ccccc3)ccc21	Lmaj promast 57 (no result: Cl transport mod)
CN(C)CCNC(=O)c1c(CSc2ccccc2)noc1C(=O)NCc1ccccc1	none (no result: WT yeast gro inh, ROMK mod, Lmaj promast, Diaphorase inh, Diaph act CS)
O=C(NC1CC1)C1=C[C@@H](c2coc3ccccc3c2=O)C[C@@H](OCCCCO)O1	none (no result: WT yeast gro inh, ROMK mod, Lmaj promast, Diaphorase inh, Diaph act CS)
CCOC(=O)C1CCN(CCC(=O)Nc2ccccc2Cl)CC1	Lmaj promast 77.7 (no result: ROMK mod)
O=C(COc1cccc2c1CCN(Cc1ccc(Br)cc1)C2=O)NCc1ccco1	none (no result: ROMK mod)
O=C(c1cc([N+](=O)[O-])ccc1Cl)N1CCN(c2ccccn2)CC1	none (no result: ROMK mod)
CC(C)(C)c1ccc(OCC(=O)NCCN2CCCC2)cc1	Lmaj promast 80.1 (no result: WT yeast gro inh, ROMK mod)
c1ccc2c(c1)c1ccccc1n2CN1CCOCC1	none (no result: ROMK mod)
COc1cccc(NC(=O)c2ccc(C(=O)c3ccccc3)o2)c1	none (no result: ROMK mod)
CCCN(CCC)CCCNC(=O)c1cn(CC)c2ccc(S(=O)(=O)N3CCc4ccccc4C3)cc2c1=O	Lmaj promast 99
COC(=O)CCSc1cc(NCCOC(C)=O)c([N+](=O)[O-])c2nonc12	Lmaj promast 84
CCOC(=O)C1CCN(Cc2ccc(F)cc2F)CC1	Lmaj promast 89.4 (no result: ROMK mod)
CCOc1ccc(Oc2ccc(Cl)cc2N)cc1	none
C=CCOc1c(Br)cc(CNc2ccc(NC(=O)CCC)cc2)cc1OCC	Lmaj promast 87 (no result: ROMK mod)
Cc1ccc(-n2ncc3c(=O)n(CC(=O)N4CCCc5ccccc54)cnc32)cc1C	Cl transport mod -3.35 (no result: ROMK mod)
